A selection: hits, their analogues and other compounds. The true share with any hit is near 3.1%.
KCNK9 block: KCNK9 potassium channel inhibitors, primary screen, HEK293 cells, thallium flux; FluxOR thallium flux fluorescence; hits give low values; 310,000 tested, 1.2% active; B-score at 10 µM; Potassium channel subfamily K member 9 (Homo sapiens), Q9NPC2;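 active = ratio B-score over 3 SD below the library mean, with starting fluorescence within 5 SD of its mean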;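 note: negative B-score means less thallium flux so channel inhibition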
KCNQ1 inh: inhibitors of human KCNQ1 channel, primary screen, cell-based, thallium flux, high-throughput; 310,000 tested, 1.3% active; CHO-K1 KCNQ1, FluxOR thallium flux fluorescence; hits give high values; Potassium voltage-gated channel subfamily KQT member 1 (Homo sapiens), P51787; B-score at 10 µM;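 active = compounds whose thallium flux B-score, printed positive for inhibition, exceeds three library SD while starting fluorescence stays within three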;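 note: channel opened by potassium depolarization with thallium stimulus after 20 min compound exposure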
hERG rescue: hERG rescue from dofetilide block, primary screen, cell-based, CHO-hERG, FluxOR thallium flux, dofetilide IC70. Voltage-gated inwardly rectifying potassium channel KCNH2 (Homo sapiens), Q12809. dofetilide IC70 present. activation (rescue from dofetilide block), less the hit threshold, % at 10 µM. 310,000 tested, 0.51% active. AID 1511, 2009;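 active = activation above the mean of controls blocked by dofetilide plus 5 SD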;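 note: thallium influx through hERG after potassium depolarization seen as dye fluorescence rise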
KCNQ1 pot: potentiators or activators of KCNQ1 channel, primary screen, cell-based, thallium flux, high-throughput | Potassium voltage-gated channel subfamily KQT member 1 (Homo sapiens), P51787 | CHO-K1 KCNQ1, thallium flux FluxOR fluorescence; hits give high values | B-score at 10 µM | 310,000 tested, 0.35% active | AID 2648, 2010;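 active = fluorescence ratio B-score, a plate-corrected score, at least three library SD, with initial intensity B-score within 5 SD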
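Assay system: CHO-K1 cells stably expressing KCNQ1; Medium: assay buffer with matched DMSO; Also added: K+/Tl+ depolarizing stimulus; Dosing: single dose; Timing: dye 90 min, compound 20 min, room temperature; Measured by: kinetic FluxOR thallium fluorescence, 10-s 1-Hz baseline, 110-s post-stimulus read; Read-out: peak-minus-minimum fluorescence over initial fluorescence, negative-control normalized, B-scored.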
KCNK3 inh: human KCNK3 channel inhibitors, primary screen, CHO cells, FluxOR thallium flux, B-score | AID 602410, 2012 | Potassium channel subfamily K member 3 (Homo sapiens), O14649 | FluxOR fluorescence; hits give low values | 340,000 tested, 0.84% active | B-score at 10 µM;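 active = B-score under library mean minus 4 SD, starting fluorescence ratio at most library mean plus 5 SD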;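 note: more negative B-score means stronger inhibition of thallium flux through KCNK3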
KCNK9 inh conf: KCNK9 potassium channel inhibitors, confirmation, HEK293 cells, thallium flux, duplicate; AID 492992, 2010; FluxOR thallium flux fluorescence; 4,900 tested, 43% active; shares compounds with KCNK9 block; inhibition, % at 10 µM;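 active = thallium signal inhibited by more than 5 SD of the compound-free buffer control wells, on both duplicate plates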;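 note: 0% = assay buffer control wells without compound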
Kir2-1 spec: mouse Kir2.1 channel inhibition, confirmation, selectivity assay for KCNK9 modulator project, cell-based, HEK293, thallium flux; shares compounds with KCNK9 block; Kir2.1 cells, FluxOR thallium flux fluorescence; inhibition, % at 10 µM; 4,900 tested, 4% active; AID 492993, 2010;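 active = thallium signal drop more than 5 SD beyond the mean of the no-compound control wells, seen in both duplicate plates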;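 note: signal is fluorescence rise after thallium addition divided by baseline fluorescence; plate controls were assay buffer only for no effect and full block by chlorpromazine control for full effect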
KCNK9 uninduced: thallium flux in non-induced HEK293 cells, confirmation, counter-screen for KCNK9 inhibitor project, cell-based, second counter screen, non-induced KCNK9-HEK293; shares compounds with KCNK9 block; FluxOR thallium flux; inhibition, % at 10 µM; 4,900 tested, 40% active;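 active = thallium signal drop beyond 5 SD of the untreated control mean, on both duplicate plates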;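 note: plate controls were buffer only IC0 wells for no effect and SID17386958 at its maximal inhibitory level for full effect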
Active calls of the source: *; i = inactive; . = not tested or not shown.

SMILES	KCNK9 block	KCNQ1 inh	hERG rescue	KCNQ1 pot	KCNK3 inh	KCNK9 inh conf	Kir2-1 spec	KCNK9 uninduced
Cc1csc2sc(-c3ccnc(SCC(=O)NCc4ccccc4)n3)c(C)c12	-9.2*	i	-10	i	i	i	i	32%*
CCn1c(N2CCN(S(=O)(=O)c3ccc(Cl)cc3)CC2)nc2ccccc21	i	i	5.8*	i	i	i	i	i
Oc1ccc(N=Nc2ccc3c(c2)OCCO3)c(O)c1	i	i	-12	i	i	.	.	.
CCc1nc2ccccc2nc1N1CCN(S(=O)(=O)c2c(C)cc(Cl)cc2C)CC1	i	i	-10	i	i	i	i	i
C[C@H](NC(=O)c1[nH]cnc1C(=O)Nc1ccc(Cl)cc1)c1ccccc1	.	.	.	.	i	.	.	.
O=C(OCCN1CCOCC1)c1ccc(Cl)cc1Cl	i	i	1	i	i	.	.	.
O=C(CN1C(=O)NC2(CCCC2)C1=O)NNC(=O)c1ccc(F)cc1	i	i	-12	i	i	.	.	.
COc1cccc(NC(=O)CSc2nc3c(sc4ccccc43)c(=O)n2CCN(C)C)c1	i	i	-15	i	i	.	.	.
CC(=O)C1=C(O)C(=O)N(c2ccc(O)cc2)C1c1ccccc1Cl (centres undefined)	i	i	-12	i	i	.	.	.
Cc1ccn2c(/C=N/OCc3cccc(F)c3)c(-c3ccc(Cl)cc3)nc2c1	-8.4*	i	-16	i	i	i	i	33%*
Cc1c(C(=O)OCC(=O)N(C)CC(=O)Nc2ccc(F)cc2)oc2ccccc12	.	.	.	.	i	.	.	.
CCN1CCc2c(sc(NC(=O)c3ccc(S(=O)(=O)N(CC)c4ccccc4)cc3)c2C(N)=O)C1	i	i	-13	i	i	.	.	.
COc1cc(CN2CCCC(N3CCN(c4ccccc4C)CC3)C2)cc(Cl)c1O (centres undefined)	i	i	-7	i	i	i	i	i
CC1CCCN(c2ccc3nncn3n2)C1 (centres undefined)	i	i	-6	i	i	.	.	.
Clc1ccccc1OCCCOc1cccc2cccnc12	i	i	-7	i	i	.	.	.
COc1cccc(C(=O)NC2CCN(C(=O)N3c4ccccc4Sc4ccccc43)CC2)c1	i	i	-19	i	i	.	.	.
CC(Cc1cccs1)NC(=S)Nc1ccccc1 (centres undefined)	i	i	-4	i	i	.	.	.
COC(=O)[C@@]1(Cc2ccccc2)[C@H]2C(=O)N(C)C(=O)[C@H]2[C@H]2CN=C(SC)N21	.	.	.	.	i	.	.	.
O=C(COC(=O)/C=C/c1ccccc1)NC1CCCCC1	.	.	.	.	i	.	.	.
COC(=O)c1ccc(NC(=O)CCN2C(=O)C3CC=CCC3C2=O)cc1 (centres undefined)	.	.	.	.	i	.	.	.
Cc1ccccc1CN(CC(=O)Nc1cccc([N+](=O)[O-])c1)S(=O)(=O)c1ccc(Cl)cc1	i	9*	-10	i	i	i	i	i
CCOc1ccc(CCNC(=O)C2CSC3(C)CCC(=O)N23)cc1OCC (centres undefined)	i	i	-12	i	i	.	.	.
COC(=O)c1cc(OCC(=O)Nc2ccc3c(c2)CCC3)cc(C(=O)OC)c1	.	.	.	.	i	.	.	.
CCOC(=O)[C@@H]1[C@H]2COc3ccc(Br)cc3[C@@H]2N2C(=O)N(c3ccc(Br)cc3)C(=O)[C@]12C	i	i	-6	i	i	.	.	.
CCOC(=O)C1(CCc2ccccc2)CCN(Cc2cccc3nccnc23)CC1	i	i	-2	i	i	i	i	23%*
SMILES	KCNK9 block	KCNQ1 inh	hERG rescue	KCNQ1 pot	KCNK3 inh	KCNK9 inh conf	Kir2-1 spec	KCNK9 uninduced
Cc1nn(CC(=O)NC2(C)CCS(=O)(=O)C2)c(C)c1S(=O)(=O)N(C)C (centres undefined)	.	.	.	.	i	.	.	.
O=[N+]([O-])c1cccc(/C=N\N=C2c3ccccc3-c3ccccc32)c1O	i	i	-19	i	i	.	.	.
COc1ccc(-c2csc(N(Cc3ccco3)C(=O)c3cccs3)n2)cc1	-9.4*	i	-21	i	i	50%*	i	40%*
COc1cccc(C(=O)N2c3ccccc3Sc3ccccc32)c1	-11*	i	-8	i	i	58%*	i	48%*
CCCCC[C@H]1CN(Cc2ccccc2)C(=O)[C@@H]1CC(=O)NCc1ccc(OC)cc1	i	i	-8	i	i	i	i	28%*
O=C(NNC(=S)Nc1ccc(Cl)c(Cl)c1)c1cccc([N+](=O)[O-])c1	i	11*	-26	i	i	i	i	i
O=C(C[C@H]1C/C=C\CCCCC(=O)OC[C@H]2CCCN2C1=O)N[C@H](CO)Cc1ccccc1	.	.	.	.	i	.	.	.
CC(=O)c1cccc(NC(=O)CN2C(=O)NC(C)(c3ccc4c(c3)OCCCO4)C2=O)c1 (centres undefined)	.	.	.	.	i	.	.	.
O=C(Nc1cnn(Cc2ccc(F)cc2)c1)c1cnn2c(C(F)F)cc(-c3ccccc3)nc12	-13*	i	-10	i	i	50%*	i	36%*
Cc1ccccc1CSCCNC(=O)CCSc1ccccc1	i	i	-20	i	i	i	i	i
COc1ccc(NC(=O)COC(=O)CCc2ccccc2)c(OC)c1	i	i	-1	i	i	.	.	.
CC(=O)c1cccc(NC(=O)CNC(=O)Cc2ccccc2)c1	i	i	-5	i	i	.	.	.
Cc1ccc(C(=O)NNC(=O)COC(=O)COc2ccccc2C#N)cc1	.	.	.	.	i	.	.	.

Source: PubChem
